Reference: ChEMBL document CHEMBL4321882, “α-Helix-Mimicking Sulfono-γ-AApeptide Inhibitors for p53-MDM2/MDMX Protein-Protein Interactions” (J Med Chem, 2020)
Active and inactive are the calls of the source. No cut-off for these calls is given here.

How the values were obtained:
[1] = Enzymatic stability assessed as alpha-chymotrypsin (unknown origin)-mediated compound hydrolysis at pH 7.8 at 0.1 mg/ml incubated for 24 hrs by HPLC-MS analysis; format: ADME; settings: human, buffer, pH 7.8, 24 h
Outline: (§1)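 Compound (0.1 mg/mL) was incubated with 0.1 mg/mL α-chymotrypsin or pronase in 100 mM ammonium bicarbonate, pH 7.8, at 37 °C for 24 h. Mixtures were concentrated by speed vacuum to remove water and buffer salt. Residual compound was then analysed by HPLC-MS.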

[2] = Enzymatic stability assessed as pronase (unknown origin)-mediated compound hydrolysis at pH 7.8 at 0.1 mg/ml incubated for 24 hrs by HPLC-MS analysis; format: ADME; settings: buffer, pH 7.8, 24 h; outline: as §1
[3] = target: T1, E3 ubiquitin-protein ligase Mdm2 (Homo sapiens, UniProt Q00987); test: Binding affinity to human MDM2 expressed in Escherichia coli expression system by using (FITC)-labeled p53 peptide based fluorescence polarization competitive assay
Target sequence in this assay (Q00987 whole entry): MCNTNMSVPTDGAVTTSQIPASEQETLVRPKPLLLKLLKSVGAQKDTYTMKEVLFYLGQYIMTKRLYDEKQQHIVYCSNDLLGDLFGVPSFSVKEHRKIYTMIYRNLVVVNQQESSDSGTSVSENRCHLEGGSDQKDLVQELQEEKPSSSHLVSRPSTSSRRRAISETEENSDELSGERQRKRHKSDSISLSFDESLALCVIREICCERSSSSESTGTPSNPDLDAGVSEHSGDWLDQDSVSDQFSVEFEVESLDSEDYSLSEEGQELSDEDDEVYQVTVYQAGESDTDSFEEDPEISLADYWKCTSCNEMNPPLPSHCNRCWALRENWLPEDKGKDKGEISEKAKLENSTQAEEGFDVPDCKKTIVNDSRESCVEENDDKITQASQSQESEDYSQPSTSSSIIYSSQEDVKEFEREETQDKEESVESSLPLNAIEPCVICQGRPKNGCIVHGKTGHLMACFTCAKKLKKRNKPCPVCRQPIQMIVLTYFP

[4] = target: T1, E3 ubiquitin-protein ligase Mdm2; test: Potency index, ratio of p53 IC50 to test compound IC50 for binding affinity to human MDM2 expressed in Escherichia coli expression system by using (FITC)-labeled p53 peptide based fluorescence polarization competitive assay
Target sequence in this assay (Q00987 whole entry, looked up): as the sequence (Q00987 whole entry) above

[5] = target: Cellular tumor antigen p53 (Homo sapiens) (UniProt P04637); test: Activation of p53 in human U2OS cells cotransfected with BP100-luc and CMV-lacZ gene assessed as luciferase gene expression at 30 uM incubated for 18 hrs by p53-dependent luciferase transcriptional activation assay; format: cell-based
Chain of Cellular tumor antigen p53 (Homo sapiens) (P04637 whole entry, looked up): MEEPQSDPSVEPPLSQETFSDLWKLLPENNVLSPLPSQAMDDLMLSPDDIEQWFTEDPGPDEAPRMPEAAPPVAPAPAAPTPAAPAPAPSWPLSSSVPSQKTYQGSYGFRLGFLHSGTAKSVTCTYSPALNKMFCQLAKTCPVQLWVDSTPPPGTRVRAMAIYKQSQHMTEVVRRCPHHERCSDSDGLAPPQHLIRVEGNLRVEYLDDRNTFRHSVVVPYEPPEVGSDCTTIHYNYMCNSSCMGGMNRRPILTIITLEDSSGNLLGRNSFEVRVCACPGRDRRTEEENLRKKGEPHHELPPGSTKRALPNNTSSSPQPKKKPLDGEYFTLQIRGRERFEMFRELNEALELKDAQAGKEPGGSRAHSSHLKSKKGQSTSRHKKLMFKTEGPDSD
Outline: (§2)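 U2OS cells stably carrying the p53-responsive BP100-luc reporter and a CMV-lacZ control were seeded at 100,000 per well 24 h before dosing at 30 μM. Lysates were assayed for luciferase and β-gal activity. […] Each value is the average of at least three measurements, with standard deviation.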

[6] = target: Cellular tumor antigen p53 (Homo sapiens) (UniProt P04637); test: Activation of p53 in human U2OS cells cotransfected with BP100-luc and CMV-lacZ gene assessed as lacZ gene expression at 30 uM incubated for 18 hrs by p53-dependent luciferase transcriptional activation assay; format: cell-based; outline: as §2
Protein Mdm4 = target: T2, Protein Mdm4 (Homo sapiens, UniProt O15151); test: Binding affinity to MDMX (unknown origin) by using (FITC)-labeled p53 peptide based fluorescence polarization competitive assay
T2 sequence (O15151 whole entry): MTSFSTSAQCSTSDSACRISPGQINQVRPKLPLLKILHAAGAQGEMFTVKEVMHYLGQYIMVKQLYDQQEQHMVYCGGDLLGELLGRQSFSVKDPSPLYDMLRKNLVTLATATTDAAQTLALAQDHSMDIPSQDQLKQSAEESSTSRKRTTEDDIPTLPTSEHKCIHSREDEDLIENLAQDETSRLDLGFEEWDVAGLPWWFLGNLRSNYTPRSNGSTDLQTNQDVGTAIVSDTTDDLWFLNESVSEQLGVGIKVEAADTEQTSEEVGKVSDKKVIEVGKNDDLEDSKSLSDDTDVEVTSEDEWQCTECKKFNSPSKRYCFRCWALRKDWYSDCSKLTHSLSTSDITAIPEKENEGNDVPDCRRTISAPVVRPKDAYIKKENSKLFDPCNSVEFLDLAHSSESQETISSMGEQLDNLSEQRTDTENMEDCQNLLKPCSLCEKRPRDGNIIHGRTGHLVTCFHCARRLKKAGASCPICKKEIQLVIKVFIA

[7] = target: T3, Tumour suppressor p53/oncoprotein Mdm2 (Homo sapiens) (UniProt P04637+Q00987); test: Inhibition of MDM2/p53 interaction in human U2OS cells assessed as increase in MDM2 level at 30 uM incubated for 16 hrs by Western blot analysis; format: cell-based
T3 sequence (P04637 whole entry, looked up): as the sequence (P04637 whole entry, looked up) above
T3 sequence (Q00987 whole entry, looked up): as the sequence (Q00987 whole entry) above
Outline: (§3)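 Exponentially growing U2OS cells were treated at 30 μM for 16 h, then lysed in RIPA with 1 mM PMSF and protease inhibitors. Lysates were resolved by SDS-PAGE and blotted. Blots were blocked in PBS with 5% milk and 0.1% Tween 20.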

[8] = target: T3, Tumour suppressor p53/oncoprotein Mdm2 (Homo sapiens); test: Inhibition of MDM2/p53 interaction in human U2OS cells assessed as increase in p53 level at 30 uM incubated for 16 hrs by Western blot analysis; format: cell-based; outline: as §3
[9] = target: T3, Tumour suppressor p53/oncoprotein Mdm2 (Homo sapiens); test: Inhibition of MDM2/p53 interaction in human U2OS cells assessed as increase in p21 level at 30 uM incubated for 16 hrs by Western blot analysis; format: cell-based; outline: as §3
HCT-116 [10] = test: Antiproliferative activity against human HCT116 cells expressing wild-type p53 assessed as reduction in cell viability at 200 uM incubated for 48 hrs by MTT assay
HCT-116 [11] = test: Antiproliferative activity against human HCT116 cells harboring p53 deletion mutant assessed as reduction in cell viability at 200 uM incubated for 48 hrs by MTT assay
[12] = target: T1, E3 ubiquitin-protein ligase Mdm2; test: Binding affinity to human MDM2 (17-125 residues) by NMR spectroscopic analysis
Outline: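 Uniformly 15N/13C-labelled human MDM2 residues 17–125 was analysed free and with ligand. Sensitivity-enhanced 1H–15N HSQC and 3D HNCA spectra were recorded for resonance assignment. Buffer was 50 mM sodium phosphate, 100 NaCl, 1 mM EDTA, 0.02% sodium azide and 2 mM DTT, pH 6.8, with 10% D2O.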
Target sequence in this assay (Q00987 whole entry, looked up): as the sequence (Q00987 whole entry) above

[13] = target: T1, E3 ubiquitin-protein ligase Mdm2; test: Potency index, ratio of p53 binding affinity to compound binding affinity to human MDM2 (17-125 residues) by NMR spectroscopic analysis
Target sequence in this assay (Q00987 whole entry, looked up): as the sequence (Q00987 whole entry) above

| Compound | Stability [1] | Stability [2] | Kd [3] [nM] | IC50 ([3]; read-out: IC50) [nM] | Ratio IC50 [4] | Activity [5] | Activity [6] | IC50 (Protein Mdm4) [nM] | Kd (Protein Mdm4) [nM] | inhibition [7] | inhibition [8] | inhibition [9] | inhibition (HCT-116 [10]) | Activity (HCT-116 [11]) | Activity [12] | Ratio [13] | IC50 [3] |
| --- | --- | --- | --- | --- | --- | --- | --- | --- | --- | --- | --- | --- | --- | --- | --- | --- | --- |
| CC(=O)N[C@@H](CC(C)C)CN(CC(=O)N[C@@H](Cc1ccccc1)CN(CC(=O)N[C@@H](CCC(=O)O)CN(CC(=O)N[C@@H](Cc1c[nH]c2ccccc12)CN(CC(=O)N[C@@H](CCCCN)CN(CC(=O)N[C@@H](CC1CCCCC1)CN(CC(=O)N[C@@H](C)CN(CC(N)=O)S(C)(=O)=O)S(=O)(=O)CC(C)C)S(C)(=O)=O)S(C)(=O)=O)S(C)(=O)=O)S(C)(=O)=O)S(=O)(=O)c1ccc(Cl)cc1 | Stable | Stable | – | – | – | – | – | – | – | – | – | – | – | – | – | – | – |
| CC(=O)N[C@@H](CC(C)C)CN(CC(=O)N[C@@H](Cc1ccccc1)CN(CC(=O)N[C@@H](CCC(=O)O)CN(CC(=O)N[C@@H](Cc1c[nH]c2ccccc12)CN(CC(=O)N[C@@H](CCCCN)CN(CC(=O)N[C@@H](CC(C)C)CN(CC(=O)N[C@@H](C)CN(CC(N)=O)S(C)(=O)=O)S(=O)(=O)CC(C)C)S(C)(=O)=O)S(C)(=O)=O)S(C)(=O)=O)S(C)(=O)=O)S(=O)(=O)c1ccc(Cl)cc1 | Stable | Stable | 57 | 2800 | 1.5 | Active | inactive | 6000 | 370 | – | – | – | – | – | – | – | – |
| CC(=O)N[C@@H](CC(C)C)CN(CC(=O)N[C@@H](Cc1ccccc1)CN(CC(=O)N[C@@H](CCC(=O)O)CN1CC(=O)N[C@@H](Cc2c[nH]c3ccccc23)CN(S(C)(=O)=O)CC(=O)N[C@@H](CCCCN)CN(CC(=O)N[C@@H](CC(C)C)CN(CC(=O)N[C@@H](C)CN(CC(N)=O)S(C)(=O)=O)S(=O)(=O)CC(C)C)S(=O)(=O)CC/C=C/CCCCS1(=O)=O)S(C)(=O)=O)S(=O)(=O)c1ccc(Cl)cc1 | Stable | Stable | – | 3600 | – | 25% | – | 6600 | – | Active | Active | Active | – | – | – | – | – |
| CC(=O)N[C@@H](CC(C)C)CN(CC(=O)N[C@@H](Cc1ccccc1)CN(CC(=O)N[C@@H](CCC(=O)O)CN1CC(=O)N[C@@H](Cc2c[nH]c3ccccc23)CN(S(C)(=O)=O)CC(=O)N[C@@H](CCCCN)CN(CC(=O)N[C@@H](CC(C)C)CN(CC(=O)N[C@@H](C)CN(CC(N)=O)S(C)(=O)=O)S(=O)(=O)CC(C)C)S(=O)(=O)CCCC/C=C/CCCCS1(=O)=O)S(C)(=O)=O)S(=O)(=O)c1ccc(Cl)cc1 | Stable | Stable | – | 1900 | – | 70% | – | 3900 | – | Active | Active | Active | Active | Active | – | – | – |
| CC(=O)N[C@@H](CC(C)C)CN(CC(=O)N[C@@H](Cc1ccccc1)CN(CC(=O)N[C@@H](CCC(=O)O)CN(CC(=O)N[C@@H](Cc1c[nH]c2ccccc12)CN(CC(=O)N[C@@H](CCCCN)CN(CC(=O)N[C@@H](CC1CCC1)CN(CC(=O)N[C@@H](C)CN(CC(N)=O)S(C)(=O)=O)S(=O)(=O)CC(C)C)S(C)(=O)=O)S(C)(=O)=O)S(C)(=O)=O)S(C)(=O)=O)S(=O)(=O)c1ccc(Cl)cc1 | Stable | Stable | 26 | 891 | – | Active | inactive | 3600 | 221 | – | – | – | Active | Active | Active | 10 | – |
| CC(=O)N[C@@H](CC(C)C)CN(CC(=O)N[C@@H](Cc1ccccc1)CN(CC(=O)N[C@@H](CCC(=O)O)CN(CC(=O)N[C@@H](C)CN(CC(=O)N[C@@H](CCCCN)CN(CC(=O)N[C@@H](CC(C)C)CN(CC(=O)N[C@@H](C)CN(CC(N)=O)S(C)(=O)=O)S(=O)(=O)CC(C)C)S(C)(=O)=O)S(C)(=O)=O)S(C)(=O)=O)S(C)(=O)=O)S(=O)(=O)c1ccc(Cl)cc1 | – | – | – | – | – | – | – | – | – | – | – | – | – | – | – | – | Not Active |
